Data as given in ChEMBL document CHEMBL2434885, “cis-Dichloroplatinum(II) complexes tethered to dibenzo[c,h][1,6]naphthyridin-6-ones: synthesis and cytotoxicity in human cancer cell lines in vitro” (Eur J Med Chem, 2013).

Assays:
Assay type in all cases: functional, cell-based
[1] = tested on: HCT-116; test: Cytotoxicity against human HCT116 cells after 72 hrs by crystal-violet staining-based spectrophotometric analysis; conditions: HCT-116, 72 h
Summary of the method: (§1)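 Subconfluent, exponentially growing, mycoplasma-free monolayers in RPMI 1640 + 10% FBS, 5% CO2. Cells treated 72 h with 0–500 µM (compounds in physiological serum, or in DMF at ≤3% final). Cells then PBS-washed, ethanol-fixed, stained with 1% crystal violet and eluted in 33% acetic acid, with A570 read. Triplicates, three independent experiments. IC50 taken from concentration–response curves as 50% growth inhibition.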

[2] = tested on: HT-29; test: Cytotoxicity against human HT-29 cells after 72 hrs by crystal-violet staining-based spectrophotometric analysis; conditions: HT-29, 72 h; summary of the method: as §1
[3] = tested on: SW480; test: Cytotoxicity against human SW480 cells after 72 hrs by crystal-violet staining-based spectrophotometric analysis; conditions: SW480, 72 h; summary of the method: as §1

NCCNCCn1c(=O)c2cc([N+](=O)[O-])ccc2c2cnc3cc4c(cc3c21)OCO4
IC50 [1]: 25 µM
IC50 [2]: 43 µM
IC50 [3]: 40.7 µM

NCCNCCCn1c(=O)c2cc([N+](=O)[O-])ccc2c2cnc3cc4c(cc3c21)OCO4
IC50 [1]: 12.2 µM
IC50 [2]: 22.2 µM
IC50 [3]: 30.1 µM

NCCNCCCCn1c(=O)c2cc([N+](=O)[O-])ccc2c2cnc3cc4c(cc3c21)OCO4
IC50 [1]: 30.7 µM
IC50 [2]: 41.2 µM
IC50 [3]: 43.7 µM

NCCNCCCCCn1c(=O)c2cc([N+](=O)[O-])ccc2c2cnc3cc4c(cc3c21)OCO4
IC50 [1]: 25.2 µM
IC50 [2]: 47.6 µM
IC50 [3]: 50.7 µM

NCCNCCCCCCn1c(=O)c2cc([N+](=O)[O-])ccc2c2cnc3cc4c(cc3c21)OCO4
IC50 [1]: 15.4 µM
IC50 [2]: 30.8 µM
IC50 [3]: 24 µM
